The values that follow come from ChEMBL document CHEMBL4196059, “Design, synthesis, and biological evaluation of stable β6.3-Helices: Discovery of non-hemolytic antibacterial peptides” (Eur J Med Chem, 2018).

Data set [1] deals with Lipid bilayer. As to the kind of experiment: Binding affinity to POPC vesicles by surface plasmon resonance spectroscopy. The method in brief:
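SPR on a dextran chip carrying immobilized POPC liposomes, with running buffer of 10 mM HEPES and 100 mM KCl at pH 7.4. Peptides in PBS were flowed at 25 μL/min at 10–1000 μM, with reference-subtracted response units. KD and Rmax were fitted from maximum response versus concentration. Regeneration used 20 mM CHAPS followed by fresh liposomes.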

Data set [2] in a line: Hemolytic activity against human RBC at 0.39 uM after 1 hr by Drabkin's assay relative to control. Format: ADME, cell-based, Erythrocyte. The following applies: human red blood cells (erythrocytes), read-out: Activity.
Data set [3] can be described thus: Hemolytic activity against human RBC at 6.25 uM after 1 hr by Drabkin's assay relative to control. Format: ADME, cell-based, Erythrocyte. The following applies: human red blood cells (erythrocytes), read-out: Activity.
In another data set the test system is Cryptococcus neoformans. As to the kind of experiment: Growth inhibition of Cryptococcus neoformans H99 ATCC 208821 at 32 ug/ml after 24 hrs by resazurin dye-based microspectrophotometric assay. Type of data set: functional. The following applies: var. grubii H99 ATCC 208821, 24 h, read-out: GI. The method, boiled down: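 Yeasts were grown 3 days on YPD agar at 30 °C, suspended from five colonies and diluted in YNB broth to a final 2.5×10^3 CFU/mL. Compound at a final 32 μg/mL; incubated 24 h at 35 °C without shaking. C. albicans was read at OD530. C. neoformans was read as OD600–570 after resazurin (0.001% final) and a further 2 h at 35 °C. Fluconazole was the standard.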
In general terms: Alamar Blue is a resazurin reagent that responds to reducing activity.

For another data set, the system named is Acinetobacter baumannii. As to the kind of experiment: Growth inhibition of Acinetobacter baumannii ATCC 19606 at 32 ug/ml after 18 hrs. Format: functional. The following applies: ATCC 19606 = CIP 70.34 = JCM 6841, 18 h, read-out: GI. The method, boiled down:
(§1)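 Mid-log cultures were prepared as above and seeded at 5×10^5 CFU/mL with compound at a final 32 μg/mL, then held static at 37 °C for 18 h. Growth was read as OD600. Percent inhibition was calculated against media-only and bacteria-only controls on the same plate.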

Data set [4] can be described thus: Hemolytic activity against human RBC at 3.125 uM after 1 hr by Drabkin's assay relative to control. As to conditions: human red blood cells (erythrocytes), read-out: Activity. Format: ADME, cell-based, Erythrocyte.
The next data set relates to Erythrocyte. The experiment in a line: Hemolytic activity against human RBC after 1 hr by Drabkin's assay. Format: ADME, cell-based.
The nature of data set [5]: Hemolytic activity against human RBC at 1.56 uM after 1 hr by Drabkin's assay relative to control. Type of data set: ADME, cell-based, Erythrocyte. The following applies: human red blood cells (erythrocytes), read-out: Activity.
The nature of data set [6]: Hemolytic activity against human RBC at 25 uM after 1 hr by Drabkin's assay relative to control. Format: ADME, cell-based, Erythrocyte. As to conditions: human red blood cells (erythrocytes), read-out: Activity.
Data set [7] can be described thus: Hemolytic activity against human RBC at 12.5 uM after 1 hr by Drabkin's assay relative to control. Format: ADME, cell-based, Erythrocyte. As to conditions: human red blood cells (erythrocytes), read-out: Activity.
In another data set the test system is Escherichia coli. As to the kind of experiment: Growth inhibition of Escherichia coli ATCC 25922 at 32 ug/ml after 18 hrs. Type of data set: functional. The following applies: ATCC 25922, 18 h, read-out: GI. The method in brief: as §1
A further data set relates to Pseudomonas aeruginosa. As to the kind of experiment: Growth inhibition of Pseudomonas aeruginosa ATCC 27853 at 32 ug/ml after 18 hrs. Format: functional. As to conditions: ATCC 27853, 18 h, read-out: GI. The method, boiled down: as §1
The test system of another data set is Klebsiella pneumoniae. As to the kind of experiment: Growth inhibition of multidrug-resistant Klebsiella pneumoniae ATCC 700603 at 32 ug/ml after 18 hrs. Format: functional. The following applies: ATCC 700603, 18 h, read-out: GI. The method, boiled down: (§2)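 Mid-log cultures in cation-adjusted Mueller Hinton broth were added at 5×10^5 CFU/mL to wells at a final compound concentration of 32 μg/mL. Plates stood at 37 °C for 18 h. Growth was read by OD600, and % inhibition was computed against media-only and untreated-bacteria controls.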

Data set [8] in a line: Induction of pore formation in DOPC vesicles at 20 uM after 3 mins by carboxyfluorescein dye leakage assay.
Data set [9] is described as follows: Hemolytic activity against human RBC at 0.78 uM after 1 hr by Drabkin's assay relative to control. The following applies: human red blood cells (erythrocytes), read-out: Activity. Format: ADME, cell-based, Erythrocyte.
The subject of a further data set is Candida albicans. The experiment in a line: Growth inhibition of Candida albicans ATCC 90028 at 32 ug/ml after 24 hrs by OD530 light-scattering microspectrophotometric method. The following applies: ATCC 90028, 24 h, read-out: GI.
Another data set has as its system Staphylococcus aureus. As to the kind of experiment: Growth inhibition of methicillin-resistant Staphylococcus aureus ATCC 43300 at 32 ug/ml after 18 hrs. The following applies: ATCC 43300, 18 h, read-out: GI. Type of data set: functional. The method in brief: as §2
The subject of data set [10] is Lipid bilayer. The experiment in a line: Induction of pore formation in POPC vesicles at 20 to 100 uM after 3 mins by carboxyfluorescein dye leakage assay.
A short description of data set [11]: Hemolytic activity against human RBC at 50 uM after 1 hr by Drabkin's assay relative to control. As to conditions: human red blood cells (erythrocytes), read-out: Activity. Type of data set: ADME, cell-based, Erythrocyte.

Active and inactive are the calls of the source. The calls are words filed in the database; no cut-off is given here.

Consider `O=C(NCCO)[C@@H]1CCCN1C(=O)N1CCCN1C(=O)[C@@H]1CCCN1C(=O)N1CCCN1C(=O)[C@@H]1CCCN1C(=O)N1CCCN1C(=O)[C@@H]1CCCN1C(=O)N1CCCN1C(=O)[C@@H]1CCCN1C(=O)N1CCCN1C(=O)[C@@H]1CCCN1C(=O)N1CCCN1C(=O)[C@@H]1CCCN1C(=O)N1CCCN1C(=O)[C@@H]1CCCN1C(=O)N1CCCN1C(=O)OCc1ccccc1`, for which, on Lipid bilayer [1], binding was characterised by a dissociation constant (Kd) of 373 µM. For the same molecule, the Rmax in the data set on Lipid bilayer [1] was found to be 601. The hemolysis at 1 h, 0.39 µM in [2] was -0.04%. In [3], the hemolysis at 1 h, 6.25 µM was -0.11%. The inhibition of growth at 32 µg/mL in the data set with Cryptococcus neoformans was -4.06%; in the data set on Acinetobacter baumannii, 36.2%; with Escherichia coli, 11.3%; in the data set with Pseudomonas aeruginosa, -2.74%; in the data set on Klebsiella pneumoniae, 11.3%; with Candida albicans, 4.99%. In addition, in the data set on Staphylococcus aureus, the inhibition of growth at 32 µg/mL was 11.8%. Moreover, the hemolysis at 1 h, 3.125 µM in data set [4] is 0.15%. The results for the Activity entry (in the data set with Erythrocyte; in data set [8]) were “Dose-dependent effect” and 13%, respectively. For the same molecule, the hemolysis at 1 h, 1.56 µM in data set [5] was determined as 0.02%. The hemolysis at 1 h, 25 µM in data set [6] was -0.04%. For the same molecule, in data set [7], the hemolysis at 1 h, 12.5 µM was -0.04%. In data set [9], the hemolysis at 1 h, 0.78 µM is 0.15%. In addition, the result in the data set on Lipid bilayer [10] was inactive. Also, in data set [11], the hemolysis at 1 h, 50 µM is -0.04%.
